Measured values reported in ChEMBL document CHEMBL5370647 (J Med Chem, 2023).
pKd: −log10 of the molar value. Values after ≈ are worked out from the molar mass of the structure shown.

How the values were obtained:
[1] = system: Mycobacterium tuberculosis; assay: Antitubercular activity against non-replicating Mycobacterium tuberculosis H37Rv expressing luxCDAB assessed as inhibition of bacterial growth incubated for 7 days under hypoxia conditions followed by incubation in normoxia conditions for 5 days by luminescence based analysis; format: functional; conditions: 288 h, time 12 day
[2] = biological target: T1, TGF-beta receptor type-1 (Homo sapiens, UniProt P36897); assay: Binding affinity to wild type human partial length TGFBR1 (D179 to M503 residues) expressed in bacterial expression system by KINOMEscan assay
T1 sequence (P36897 whole entry): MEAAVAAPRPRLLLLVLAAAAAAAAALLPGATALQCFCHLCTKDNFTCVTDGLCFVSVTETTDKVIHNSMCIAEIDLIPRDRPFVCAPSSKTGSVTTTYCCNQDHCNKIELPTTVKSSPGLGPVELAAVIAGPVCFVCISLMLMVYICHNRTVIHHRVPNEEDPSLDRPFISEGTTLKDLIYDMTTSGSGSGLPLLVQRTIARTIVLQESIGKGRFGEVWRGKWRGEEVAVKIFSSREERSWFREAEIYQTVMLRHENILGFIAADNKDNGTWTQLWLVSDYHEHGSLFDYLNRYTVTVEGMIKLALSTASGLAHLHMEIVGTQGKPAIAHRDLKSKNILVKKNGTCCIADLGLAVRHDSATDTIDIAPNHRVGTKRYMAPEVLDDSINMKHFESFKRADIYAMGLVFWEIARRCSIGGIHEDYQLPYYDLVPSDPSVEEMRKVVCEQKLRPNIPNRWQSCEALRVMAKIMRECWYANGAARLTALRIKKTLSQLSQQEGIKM

[3] = Metabolic stability of the compound in CD-1 mouse liver microsomes assessed as parent compound remaining at 5 uM preincubated for 5 mins followed by NADPH addition and measured after 30 mins by LC-TOF/MS analysis; format: ADME, Microsome; conditions: time 35 min, read-out: Stability
In short: (§1)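 Mouse liver microsomes incubated with compound in the presence of NADPH. Read-out is % parent compound remaining after 30 min.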

[4] = Metabolic stability of the compound in CD-1 mouse liver microsomes at 5 uM by LC-TOF/MS analysis; format: ADME, Microsome; in short: as §1
[5] = system: Mycobacterium tuberculosis; assay: Antitubercular activity against Mycobacterium tuberculosis H37Rv constitutively expressing GFP assessed as inhibition of bacterial growth at 20 uM incubated for 7 days by fluorescence based analysis; format: functional; conditions: 168 h, time 7 day
[6] = system: Mycobacterium tuberculosis; assay: Antitubercular activity against replicating Mycobacterium tuberculosis H37Rv constitutively expressing GFP assessed as inhibition of bacterial growth under normoxia conditions incubated for 3 weeks by spot assay; format: functional; conditions: 504 h
[7] = system: Mycobacterium tuberculosis; assay: Antitubercular activity against non-replicating Mycobacterium tuberculosis H37Rv constitutively expressing GFP assessed as inhibition of bacterial growth incubated for 7 days under hypoxic condition followed by incubation in aerobic conditions for 1 to 5 days by spot assay; format: functional; conditions: time 8-12 day
[8] = AUC(last) in CD-1 mouse at 10 mg/kg, po by LC/MS/MS analysis; format: ADME, organism-based; parameters: dose 10 mg/kg, route po; conditions: in vivo
In short: (§2)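 CD1 mice dosed orally at 10 mg/kg (snapshot PK study). Plasma levels followed over 5 h by LC/MS/MS. T1/2, Cmax and AUC_last derived from the plasma profile.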

[9] = Half life in CD-1 mouse at 10 mg/kg, po by LC/MS/MS analysis; format: ADME, organism-based; conditions: in vivo; in short: as §2
[10] = Cmax in CD-1 mouse at 10 mg/kg, po by LC/MS/MS analysis; format: ADME, organism-based; parameters: dose 10 mg/kg, route po; conditions: in vivo; in short: as §2

Row | SMILES | MIC50 [1] | MIC90 [1] | other results
1 | Cc1cccc(-c2nc(Nc3ccc4[nH]ccc4c3)c3ccccc3n2)n1 | 1.3 µM (≈ 0.457 µg/mL) | 1.3 µM (≈ 0.457 µg/mL) | –
2 | Cc1cccc(-c2nc(Nc3ccc4c(c3)nnn4C)c3ccccc3n2)n1 | < 0.3 µM | 1.3 µM (≈ 0.478 µg/mL) | pKd [2]: < 5.00; remaining at 0.5 h, 5 µM [3]: 28%; Stability [4]: Stable
3 | Cc1cccc(-c2nc(Nc3ccc4ncsc4c3)c3ccccc3n2)n1 | < 0.3 µM | 1.3 µM (≈ 0.48 µg/mL) | –
4 | Cc1cccc(-c2nc(Nc3ccc4nn[nH]c4c3)c3ccccc3n2)n1 | 1.3 µM (≈ 0.459 µg/mL) | 5 µM (≈ 1.77 µg/mL) | pKd [2]: < 5.00
5 | c1cncc(-c2nc(Nc3ccncc3)c3ccccc3n2)c1 | > 10 µM | > 10 µM | –
6 | COc1ccc2nc(-c3cccc(C)n3)nc(Nc3ccncc3)c2c1 | < 1 µM | < 1 µM | remaining at 0.5 h, 5 µM [3]: 23%; Stability [4]: Stable
7 | CSc1cccc(Nc2nc(-c3cccc(C)n3)nc3ccccc23)c1 | < 0.3 µM | 1.3 µM (≈ 0.466 µg/mL) | –
8 | Cc1ccc(NC(=O)c2ccnc(N3CCN(C)CC3)c2)cc1-c1ccc(C(=O)NCC2CC2)cc1 | – | – | inhibition at 20 µM [5]: > 90%; MIC50 [6]: 4 µM (≈ 1.93 µg/mL); MIC90 [6]: 6 µM (≈ 2.9 µg/mL)
9 | COc1cccc(-c2nc(Nc3ccncc3)c3ccccc3n2)n1 | 5 µM (≈ 1.65 µg/mL) | > 10 µM | –
10 | CO[C@H]1/C=C/O[C@@]2(C)Oc3c(C)c(O)c4c(O)c(c(/C=N/N5CCN(C)CC5)c(O)c4c3C2=O)NC(=O)/C(C)=C\C=C\[C@H](C)[C@H](O)[C@@H](C)[C@@H](O)[C@@H](C)[C@H](OC(C)=O)[C@@H]1C [RIFAMPIN] | – | – | MIC90 [7]: 0.4 µM (≈ 0.329 µg/mL)
11 | Cc1cccc(-c2nc(N(C)c3ccc4ncsc4c3)c3ccccc3n2)n1 | < 0.3 µM | 1.3 µM (≈ 0.499 µg/mL) | pKd [2]: < 5.00
12 | Fc1ccc(-c2c(-c3ccccn3)nc3n2CCS3)cc1 | – | – | inhibition at 20 µM [5]: > 90%; MIC50 [6]: 9 µM (≈ 2.68 µg/mL); MIC90 [6]: > 20 µM
13 | Fc1cccc(-c2nc(Nc3ccncc3)c3ccccc3n2)c1 | > 10 µM | > 10 µM | –
14 | Cc1cccc(-c2nc(Nc3ccc4c(c3)OCO4)c3ccccc3n2)n1 | < 0.3 µM | 1.3 µM (≈ 0.463 µg/mL) | remaining at 0.5 h, 5 µM [3]: 30%; Stability [4]: Stable; AUClast [8]: 0.25 µg·h/mL; t1/2 [9]: 3.4 h; Cmax [10]: 0.075 µg/mL
15 | Cc1cccc(-c2nc(Nc3ccc4nnn(C)c4c3)c3ccccc3n2)n1 | < 0.3 µM | 0.3 µM (≈ 0.11 µg/mL) | pKd [2]: < 5.00; remaining at 0.5 h, 5 µM [3]: 15%; Stability [4]: Stable
16 | Cn1cncc1-c1cc2c(Nc3ccc(OCc4ccccc4)cc3)ncnc2cn1 | – | – | inhibition at 20 µM [5]: > 90%; MIC50 [6]: 5 µM (≈ 2.04 µg/mL); MIC90 [6]: > 20 µM
17 | Cc1cccc(-c2nc(Nc3ccc4scnc4c3)c3ccccc3n2)n1 | < 0.3 µM | 1.3 µM (≈ 0.48 µg/mL) | pKd [2]: < 5.00
18 | c1ccc2c(Nc3ccncc3)nc(-c3cnccn3)nc2c1 | 1 µM (≈ 0.3 µg/mL) | > 10 µM | –
19 | Clc1cccc(-c2nc(Nc3ccncc3)c3ccccc3n2)n1 | < 1 µM | < 1 µM | remaining at 0.5 h, 5 µM [3]: 18%; Stability [4]: Stable
20 | Cc1cccc(-c2nc(Nc3ccc4nc(C)sc4c3)c3ccccc3n2)n1 | < 0.3 µM | 0.3 µM (≈ 0.115 µg/mL) | pKd [2]: < 5.00; remaining at 0.5 h, 5 µM [3]: 18%; Stability [4]: Stable
21 | Cc1cccc(-c2nc(Nc3ccc4ncccc4c3)c3ccccc3n2)n1 | 0.3 µM (≈ 0.109 µg/mL) | 5 µM (≈ 1.82 µg/mL) | –
22 | Fc1cccc(-c2nc(Nc3ccncc3)c3ccccc3n2)n1 | 1 µM (≈ 0.317 µg/mL) | 5 µM (≈ 1.59 µg/mL) | remaining at 0.5 h, 5 µM [3]: 18%; Stability [4]: Stable
23 | Cc1csc(-c2nc(Nc3ccncc3)c3ccccc3n2)n1 | > 10 µM | > 10 µM | –
24 | Cc1cccc(-c2nc(Nc3ccc4c(c3)ncn4C)c3ccccc3n2)n1 | 1.3 µM (≈ 0.476 µg/mL) | 5 µM (≈ 1.83 µg/mL) | pKd [2]: < 5.00
25 | CS(=O)(=O)CCNCc1coc(-c2ccc3ncnc(Nc4ccc(OCc5ccccc5)cc4)c3c2)c1 [GW566221A] | – | – | inhibition at 20 µM [5]: > 90%; MIC90 [6]: 3 µM (≈ 1.59 µg/mL); MIC90 [7]: 7 µM (≈ 3.7 µg/mL)
26 | Cc1cccc(-c2cc3ccccc3c(Nc3ccncc3)n2)n1 | 1 µM (≈ 0.312 µg/mL) | > 10 µM | –
27 | c1ccc2c(Nc3ccncc3)nc(-c3ccc4c(c3)OCO4)nc2c1 | > 10 µM | > 10 µM | –
